From EPA's CvTdb concentration-time database

Key:
Rat [1] = test: concentration in plasma after dosing; settings: dosed: Isoeugenol, 17 mg/kg, oral, Female, F344/N
Rat [2] = test: concentration in plasma after dosing; settings: dosed: Isoeugenol, 70 mg/kg, oral, Male, F344/N
Rat [3] = test: concentration in plasma after dosing; settings: dosed: Isoeugenol, 17 mg/kg, oral, Female, F344/N; remark: listed apart in the source
Rat [4] = test: concentration in plasma after dosing; settings: dosed: Isoeugenol, 17 mg/kg, oral, Female, F344/N; remark: listed apart in the source
Rat [5] = test: concentration in plasma after dosing; settings: dosed: Tetralin, 20 mg/kg, iv, Female, Harlan Sprague Dawley
Rat [6] = test: concentration in plasma after dosing; settings: dosed: Tetralin, 2 mg/kg, iv, Male, Harlan Sprague Dawley
Rat [7] = test: concentration in plasma after dosing; settings: dosed: Tetralin, 20 mg/kg, iv, Female, Harlan Sprague Dawley; remark: listed apart in the source
Rat [8] = test: concentration in plasma after dosing; settings: dosed: Tetralin, 2 mg/kg, iv, Male, Harlan Sprague Dawley; remark: listed apart in the source
Rat [9] = test: concentration in plasma after dosing; settings: 4 h; dosed: Tetralin; 20 mg/kg; iv; Male; F344
Rat [10] = test: concentration in plasma after dosing; settings: dosed: Tetralin, 20 mg/kg, iv, Female, Harlan Sprague Dawley; remark: listed apart in the source
human [11] = test: concentration in blood after dosing; negative times count back from the end of exposure; settings: dosed: methylethylketone, 400 ppm, inhalation, duration: 4 hr, male
In short: (§1)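 Sampling and analytical methods are those of each source and frequently went unreported. The concentration-versus-time and amount-versus-time points were compiled from published in vivo toxicokinetic studies and two structured collections. Most were digitised from plot screenshots with WebPlotDigitizer, with others copied from tables, in the reported units.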

human [12] = test: concentration in expired air after dosing; settings: dosed: styrene, inhalation
In short: as §1

C/C=C/c1ccc(O)c(OC)c1 [Isoeugenol]
Settings	concentration in plasma [ng/mL]
Rat [1], 8 h	31.8
Rat [1], 20 min	311
Rat [2], 2 min	74.6
Rat [2], 6 h	84.5
Rat [3], 1.5 h	26
Rat [3], 2 min	25.6
Rat [4], 5 h	28.3
Rat [4], 10 min	430

c1ccc2c(c1)CCCC2 [Tetralin]
Settings	concentration in plasma [µg/g]
Rat [5], 4 h	0.204
Rat [5], 5 min	20.3
Rat [6], 0.5033 h	0.192
Rat [6], 8 h	0.0056
Rat [7], 1 h	1.98
Rat [7], 24 h	0.0136
Rat [8], 1 h	0.0468
Rat [8], 24 h	0.00083
Rat [10], 0.5017 h	5.04
Rat [10], 8 h	0.0561

Settings	concentration in plasma [µg/g]
Rat [9]	0.15

CCC(C)=O [methylethylketone]
human [11]
Settings	concentration in blood [µM]
0.1276 h	272
0.2874 h	258
0.4715 h	227
0.9608 h	208
1.479 h	139
1.973 h	122
2.966 h	102
4.323 h	54.9
4.977 h	22.4
5.98 h	16.2
6.983 h	7.11

human [11], during exposure
Settings	concentration in blood [µM]
-64 s	309
-3.826 h	72.5
-3.661 h	84.6
-3.486 h	115
-2.992 h	143
-2.503 h	181
-1.994 h	218
-1.011 h	276

C=Cc1ccccc1 [styrene]
human [12], male
Settings	concentration in expired air [ppm]
0.1527 h, 51 ppm, duration: 1 hr	0.506
0.2175 h, 376 ppm, duration: 1 hr	4
0.2306 h, 216 ppm, duration: 1 hr	2.27
0.2368 h, 51 ppm, duration: 1 hr	0.409
0.2553 h, 99 ppm, duration: 7 hr	1.24
0.3483 h, 99 ppm, duration: 7 hr	1.14
0.4469 h, 376 ppm, duration: 1 hr	3.1
0.4803 h, 51 ppm, duration: 1 hr	0.317
0.5105 h, 99 ppm, duration: 7 hr	1.08
0.7137 h, 376 ppm, duration: 1 hr	2.21
0.8189 h, 99 ppm, duration: 7 hr	0.876
0.9608 h, 216 ppm, duration: 1 hr	0.927
0.9799 h, 51 ppm, duration: 1 hr	0.0904
1.046 h, 376 ppm, duration: 1 hr	1.29
1.064 h, 99 ppm, duration: 7 hr	0.733
1.944 h, 99 ppm, duration: 7 hr	0.648
1.964 h, 216 ppm, duration: 1 hr	0.501
1.984 h, 376 ppm, duration: 1 hr	0.934
1.988 h, 51 ppm, duration: 1 hr	0.0505
2.93 h, 99 ppm, duration: 7 hr	0.521
2.954 h, 376 ppm, duration: 1 hr	0.719
2.958 h, 216 ppm, duration: 1 hr	0.345
3.928 h, 216 ppm, duration: 1 hr	0.226
3.963 h, 376 ppm, duration: 1 hr	0.827
4.085 h, 99 ppm, duration: 7 hr	0.403
4.943 h, 376 ppm, duration: 1 hr	0.594
4.946 h, 216 ppm, duration: 1 hr	0.197
4.988 h, 99 ppm, duration: 7 hr	0.355
5.975 h, 376 ppm, duration: 1 hr	0.586
5.991 h, 216 ppm, duration: 1 hr	0.112
5.998 h, 99 ppm, duration: 7 hr	0.242
7.018 h, 216 ppm, duration: 1 hr	0.0821
19 s, 51 ppm, duration: 1 hr	14.8
41 s, 216 ppm, duration: 1 hr	4.56
65 s, 51 ppm, duration: 1 hr	1.02
96 s, 376 ppm, duration: 1 hr	9.08
141 s, 216 ppm, duration: 1 hr	3.69
148 s, 51 ppm, duration: 1 hr	0.849
148 s, 99 ppm, duration: 7 hr	2.17
196 s, 376 ppm, duration: 1 hr	7.4
214 s, 51 ppm, duration: 1 hr	0.744
251 s, 99 ppm, duration: 7 hr	1.35

human [12], 80 ppm, duration: 6 hr
Settings	concentration in expired air [ng/mL]
6.225 h	4.3
6.495 h	2.75
7.17 h	1.58
8.16 h	1.16
10.28 h	0.549
12.21 h	0.402
14.37 h	0.315
18.33 h	0.308
23.51 h	0.257
30.62 h	0.148
46.95 h	0.102
